Assay [1] has as its system Mycobacterium avium complex sp. Briefly: Antimycobacterial activity against Mycobacterium avium complex CIT19/06 clinical isolate after 5 days by Alamar Blue assay. Type of assay: functional. Conditions: CIT19/06, 120 h.
A further assay relates to Mycobacterium avium. Briefly: Antimycobacterial activity against Mycobacterium avium subsp. paratuberculosis CIT03 clinical isolate after 11 days by Alamar Blue assay. It counts as functional. Conditions: CIT03, 264 h.
Assay [2] deals with Mycobacterium tuberculosis. The assay is described as follows: Antimycobacterial activity against Mycobacterium tuberculosis H37Ra ATCC 25177 after 7 days by Alamar Blue assay. It counts as functional. The conditions noted are these: H37Ra ATCC 25177, 168 h. The essentials: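 Log-phase culture washed and resuspended in supplemented Middlebrook 7H9GC broth, adjusted to McFarland No. 1, then diluted 1:20. Equal volumes of culture and DMSO-prepared compound dilutions were tested in duplicate for 7 days. 10% AlamarBlue was added, with 570/600 nm readings for background and after 24 h reincubation. Blue meant no growth, pink meant growth. MIC was the lowest concentration without visible growth.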

In a further assay the test system is L6. Briefly: Cytotoxicity against rat L6 cells after 70 hrs by Alamar Blue-based assay. Type of assay: cell-based. The conditions noted are these: L6, 70 h. The essentials:
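Rat skeletal myoblast L-6 cells, 4000 per well, in RPMI 1640 with 10% FBS and L-glutamine. Eleven 3-fold serial dilutions spanning 100 to 0.002 were tested for 70 h. Alamar Blue was then added for 2 h and fluorescence read at ex 536 / em 588 nm. IC50 came from linear regression of sigmoid curves, averaged over two replicate experiments, with podophyllotoxin as control.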
A general note: The colour change of resazurin is a common sign of viable cells or microbes.

In brackets after ≈: the same amount, converted by molar mass.

With `COc1ccc(/C(=N/NC(=O)NNC(=O)NCCCC(C)Nc2cc(OC)cc3cccnc23)c2ccccc2)cc1` (centres undefined), the minimal inhibitory concentration (MIC) is 16 µg/mL (≈ 28.1 µM) in assay [1], 4 µg/mL (≈ 7.02 µM) with Mycobacterium avium and 2 µg/mL (≈ 3.51 µM) in assay [2].
For the compound `COc1cc(NC(C)CCCNC(=O)NNC(=O)N(C)C(c2ccccc2)c2ccccc2)c2ncccc2c1` (centres undefined), the MIC (in assay [1]; in the assay with Mycobacterium avium; in assay [2]) was 64 µg/mL (≈ 118 µM) throughout.
With `COc1cc(NC(C)CCCNC(=O)NNC(=O)NCCCC(C)Nc2cc(OC)cc3cccnc23)c2ncccc2c1` (centres undefined), the values for the MIC (in assay [1]; in the assay with Mycobacterium avium; in assay [2]) were 16 µg/mL (≈ 26.5 µM), 4 µg/mL (≈ 6.64 µM) and 2 µg/mL (≈ 3.32 µM), respectively.
As for `COc1cc(NC(C)CCCNC(=O)Nc2cccc(C(F)(F)F)c2)c2ncccc2c1` (centres undefined), the MIC (in assay [1]; in the assay on Mycobacterium avium; in assay [2]) was 2 µg/mL (≈ 4.48 µM) throughout. The 50% inhibitory concentration (IC50) in the assay with L6 was 150 µg/mL (≈ 336 µM).
Take `COc1cc(NC(C)CCCNC(=O)Nc2ccc(O)cc2)c2ncccc2c1` (centres undefined): the values for the minimum inhibitory concentration (MIC) (in assay [1]; in the assay with Mycobacterium avium; in assay [2]) were 256 µg/mL (≈ 649 µM), 128 µg/mL (≈ 324 µM) and 128 µg/mL (≈ 324 µM), respectively. This compound returned an IC50 with L6 of 14.8 µg/mL (≈ 37.5 µM).
For the compound `COc1cc(NC(C)CCCNC(=O)NNC(=O)Nc2cccc(Cl)c2)c2ncccc2c1` (centres undefined), the MIC in assay [1] was determined as 256 µg/mL (≈ 544 µM); in the assay on Mycobacterium avium, 128 µg/mL (≈ 272 µM); in assay [2] it was 128 µg/mL (≈ 272 µM).
With `COc1cc(NC(C)CCCNC(=O)Nc2cccc(Cl)c2)c2ncccc2c1` (centres undefined), the MIC (in assay [1]; against Mycobacterium avium; in assay [2]) was 16 µg/mL (≈ 38.7 µM) in each case. Half-maximal inhibition in the assay on L6 (IC50) was put at 10 µg/mL (≈ 24.2 µM).
Take `COc1cc(NC(C)CCCNC(=O)NNC(=O)Nc2cccc(F)c2)c2ncccc2c1` (centres undefined): the MIC amounted to 256 µg/mL (≈ 563 µM) in assay [1], 128 µg/mL (≈ 282 µM) in the assay on Mycobacterium avium and 128 µg/mL (≈ 282 µM) in assay [2].
Turning to `COc1cc(NC(C)CCCNC(=O)Nc2cccc(O)c2)c2ncccc2c1` (centres undefined), the results for the MIC (in assay [1]; with Mycobacterium avium; in assay [2]) were 16 µg/mL (≈ 40.6 µM), 16 µg/mL (≈ 40.6 µM) and 8 µg/mL (≈ 20.3 µM), respectively. Also, it took 38 µg/mL (≈ 96.3 µM) to reach half-maximal inhibition with L6 (IC50).
Turning to `COc1cc(NC(C)CCCNC(=O)Nc2cccc(F)c2)c2ncccc2c1` (centres undefined), the MIC in assay [1] came to 8 µg/mL (≈ 20.2 µM); against Mycobacterium avium, 4 µg/mL (≈ 10.1 µM); in assay [2] it was 2 µg/mL (≈ 5.04 µM). Further, the IC50 in the assay on L6 worked out at 9.18 µg/mL (≈ 23.2 µM).
As to `COc1cc(NC(C)CCCNC(=O)NNC(=O)Nc2cccc(C(F)(F)F)c2)c2ncccc2c1` (centres undefined), the MIC (in assay [1]; against Mycobacterium avium; in assay [2]) was 128 µg/mL (≈ 254 µM) in each case.
As for `COc1cc(NC(C)CCCNC(=O)Nc2ccc(F)cc2)c2ncccc2c1` (centres undefined), the minimum inhibitory concentration (MIC) in assay [1] was found to be 16 µg/mL (≈ 40.4 µM); against Mycobacterium avium, 16 µg/mL (≈ 40.4 µM); in assay [2], 8 µg/mL (≈ 20.2 µM). In the assay with L6, this compound registered an IC50 of 9.3 µg/mL (≈ 23.5 µM).
Take `COc1cc(NC(C)CCCNC(=O)/C=C/c2ccc(OC)c(OC)c2)c2ncccc2c1` (centres undefined): the MIC in assay [1] is 256 µg/mL (≈ 569 µM); against Mycobacterium avium, 128 µg/mL (≈ 285 µM); in assay [2], 128 µg/mL (≈ 285 µM). In the assay with L6, this compound yielded an IC50 above 100 µg/mL.
As to `COc1cc(NC(C)CCCNC(=O)/C=C/c2cc(OC)c(OC)c(OC)c2)c2ncccc2c1` (centres undefined), the MIC (in assay [1]; in the assay on Mycobacterium avium; in assay [2]) was 256 µg/mL (≈ 534 µM) each time. The same compound registered an IC50 in the assay with L6 above 100 µg/mL.
Take `COc1cc(NC(C)CCCNC(=O)/C=C/c2ccccc2F)c2ncccc2c1` (centres undefined): the minimum inhibitory concentration (MIC) in assay [1] is 128 µg/mL (≈ 314 µM); in the assay on Mycobacterium avium it was 64 µg/mL (≈ 157 µM); in assay [2] it was 32 µg/mL (≈ 78.5 µM). In the assay with L6, this compound had an IC50 of 1.5 µg/mL (≈ 3.68 µM).
Regarding `NNC(=O)c1ccncc1` [ISONIAZID], the MIC in assay [1] was above 256 µg/mL; in the assay with Mycobacterium avium, above 256 µg/mL; in assay [2], 5 µg/mL (≈ 36.5 µM).
In turn, `COc1cc([C@@H]2c3cc4c(cc3[C@H](O)[C@H]3COC(=O)[C@H]23)OCO4)cc(OC)c1OC` [PODOFILOX] registered an IC50 with L6 of 0.007 µg/mL (≈ 0.0169 µM).
With `COc1cc(NC(C)CCCN)c2ncccc2c1.O=P(O)(O)O.O=P(O)(O)O` (centres undefined) [PRIMAQUINE PHOSPHATE], the minimum inhibitory concentration (MIC) (in assay [1]; in the assay with Mycobacterium avium; in assay [2]) was 32 µg/mL each time.
As to `CO[C@H]1/C=C/O[C@@]2(C)Oc3c(C)c(O)c4c(O)c(c(/C=N/N5CCN(C)CC5)c(O)c4c3C2=O)NC(=O)/C(C)=C\C=C\[C@H](C)[C@H](O)[C@@H](C)[C@@H](O)[C@@H](C)[C@H](OC(C)=O)[C@@H]1C` [RIFAMPIN], the values for the MIC (in assay [1]; against Mycobacterium avium; in assay [2]) were 30 µg/mL (≈ 36.5 µM), 90 µg/mL (≈ 109 µM) and 8 µg/mL (≈ 9.72 µM), respectively.

As usually defined, the MIC is the smallest concentration in the dilution series that meets the test's criterion for growth inhibition. The low end stands for greater potency, the high end for weaker potency. The IC50 is the concentration that gives 50% inhibition. Lower therefore signals greater potency.

The values above are taken from ChEMBL document CHEMBL4251591, “Primaquine hybrids as promising antimycobacterial and antimalarial agents” (Eur J Med Chem, 2018).
